# Assay results from ChEMBL document CHEMBL1149900, “ent-Labdane diterpenoid lactone stereoisomers from Andrographis paniculata” (2008).
# System: HL-60
# Test: Antiproliferative activity against human HL60 cells by trypan blue assay
# Assay type: functional
# In short: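 HL-60 cells seeded at 1 × 10^5 cells/mL, exposed to test compound at 5, 10, 20, 40 or 60 µM for 3 days. Viable growth scored by trypan blue staining, with total cells counted on a hemocytometer. GI50 taken as the concentration halving cell growth. Reported as mean ± SD of three independent experiments, with adriamycin as positive control.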
row,SMILES,GI50
1,C=C1CC[C@@H]2[C@](C)(CO)[C@H](O)CC[C@@]2(C)[C@@H]1/C=C/C1=CCOC1=O,25.6 µM
2,C=C1CC[C@@H]2[C@](C)(CO)[C@H](O)CC[C@@]2(C)[C@@H]1C[C@@H](O)[C@H]1C(=O)OC[C@H]1O,26.6 µM
3,C=C1CC[C@@H]2[C@](C)(CO)[C@H](O)CC[C@@]2(C)[C@@H]1CCO,24.9 µM
4,C=C1CC[C@@H]2[C@](C)(CO)[C@H](O)CC[C@@]2(C)[C@@H]1/C=C/C1=CC(OC)OC1=O (some centres undefined),26.4 µM
5,C=C1CC[C@@H]2[C@](C)(CO)[C@H](O)CC[C@@]2(C)[C@@H]1/C=C/C(=O)O,28.8 µM
6,C=C1[C@@H](CCC2=CCOC2=O)[C@]2(C)CC[C@@H](O)[C@@](C)(CO)[C@H]2C[C@@H]1O,25.2 µM
7,C=C1CC[C@@H]2[C@](C)(CO[C@@H]3O[C@H](CO)[C@@H](O)[C@H](O)[C@H]3O)[C@H](O)CC[C@@]2(C)[C@@H]1C/C=C1/C(=O)OC[C@H]1O [ANDROGRAPHISIDE],28.8 µM
8,C=C1CC[C@@H]2[C@](C)(CO)[C@H](O)CC[C@@]2(C)[C@@H]1CCC1=CCOC1=O [DEOXYANDROGRAPHOLIDE],25.5 µM
9,C=C1CC[C@@H]2[C@](C)(CO[C@@H]3O[C@H](CO)[C@@H](O)[C@H](O)[C@H]3O)CCC[C@@]2(C)[C@@H]1CCC1=CCOC1=O [NEOANDROGRAPHOLIDE],26.7 µM

# More lines, now with the values ahead:
row,GI50,SMILES
1,19.2 µM,C=C1CC[C@H]2[C@@](C)(CCC(=O)[C@@]2(C)CO)[C@@H]1/C=C/C1=CCOC1=O
2,6.3 µM,C=C1CC[C@@H]2[C@](C)(CO)[C@H](O)CC[C@@]2(C)[C@@H]1C/C=C1\C(=O)OC[C@H]1O
3,22.5 µM,C=C1[C@H](O)C[C@@H]2[C@](C)(CO)[C@H](O)CC[C@@]2(C)[C@@H]1CCC1=CCOC1=O
4,24.4 µM,C=C1CC[C@@H]2[C@](C)(CO)[C@H](O)CC[C@@]2(C)[C@@H]1C[C@H](O)[C@@H]1C(=O)OC[C@H]1O
5,20.4 µM,C=C1CC[C@@H]2[C@](C)(CO)CCC[C@@]2(C)[C@@H]1CC/C(=C/CO)CO
6,22.4 µM,C=C1CC[C@@H]2[C@](C)(CO)[C@H](O)CC[C@@]2(C)[C@@H]1CC/C(=C/CO)C(=O)O
7,22.8 µM,C=C1CC[C@H]2[C@@](C)(CCC(=O)[C@@]2(C)CO)[C@@H]1CCC1=CCOC1=O
8,20 µM,C=C1CC[C@@H]2[C@](C)(CO)CCC[C@@]2(C)[C@@H]1CCC1=CCOC1=O [ANDROGRAPANIN]
9,9.33 µM,C=C1CC[C@@H]2[C@](C)(CO)[C@H](O)CC[C@@]2(C)[C@@H]1C/C=C1/C(=O)OC[C@H]1O [ANDROGRAPHOLIDE]
10,0.018 µM,COc1cccc2c1C(=O)c1c(O)c3c(c(O)c1C2=O)C[C@@](O)(C(=O)CO)C[C@@H]3O[C@H]1C[C@H](N)[C@H](O)[C@H](C)O1 [DOXORUBICIN]
